In ChEMBL document CHEMBL1144989, “Synthesis and biological evaluation of resveratrol and analogues as apoptosis-inducing agents” (J Med Chem, 2003):

Tests used:
HL-60 [1] = experiment: In vitro concentration required to induce apoptosis in HL60 cells; type: functional, cell-based, Homo sapiens
Summary of the method: (§1)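 Apoptosis scored morphologically after acridine orange/ethidium bromide labeling. 2 × 10^5 cells were pelleted at 300g, resuspended in dye mix and examined under a fluorescence microscope with a 100× oil objective. Percentages were confirmed by annexin V/PI and by the PI sub-G0-G1 hypodiploid peak after 48 h culture. Compounds were diluted in medium from DMSO or PBS, DMSO ≤0.1%.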

HL-60 [2] = experiment: In vitro inhibitory concentration against proliferation of HL60 cells; type: functional, cell-based, Homo sapiens
Summary of the method: (§2)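 Cells were cultured at 37 °C in 5% CO2. 2 × 10^5 cells in 1 mL complete medium were treated with a range of drug concentrations for 48 h. Viable cells were counted on a hemocytometer after trypan blue staining and expressed as percent of control proliferation. Compounds were diluted in medium from DMSO or PBS stocks, final DMSO ≤0.1%, protected from light.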

HL-60 [3] = experiment: (§3) In vitro inhibitory concentration against proliferation of HL60R cells along with 5 (uM) verapamil; type: functional, cell-based; settings: Homo sapiens; summary of the method: as §2
HL-60 [4] = experiment: (§4) In vitro inhibitory concentration against proliferation of HL60R cells; type: functional, cell-based; settings: Homo sapiens; summary of the method: as §2
HL-60 [5] = experiment: (§5) In vitro concentration required to induce apoptosis in HL60R cells; type: functional, cell-based; settings: Homo sapiens; summary of the method: as §1
HL-60 [6] = experiment: In vitro concentration required to inhibit cell proliferation in HL60R cells; settings: Homo sapiens
HL-60 [7] = experiment: as §4; type: functional, cell-based; settings: Homo sapiens; remark: listed apart in the source
Summary of the method: (§6)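 HL60R cells, 2 × 10^5 per well in 1 mL complete medium at 37 °C with 5% CO2, treated with a range of drug concentrations for 48 h. Compounds were dissolved in DMSO or PBS, with final DMSO ≤0.1%. Viable cells were counted by trypan blue exclusion on a hemocytometer and expressed as percent of control proliferation to derive the IC50.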

HL-60 [8] = experiment: as §5; type: functional, cell-based; settings: Homo sapiens; remark: listed apart in the source
Summary of the method: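 HL60R cells in 5% CO2 at 37 °C, treated with a range of drug concentrations for 48 h. Cells were labelled with acridine orange/ethidium bromide and scored under fluorescence microscopy (100× oil) as live, apoptotic or necrotic. The AC50 is derived from the percentage of apoptotic cells. Annexin V/PI staining and PI sub-G0-G1 flow cytometry served as confirmation. DMSO ≤0.1%.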

HL-60 [9] = experiment: as §3; type: functional, cell-based; settings: Homo sapiens; remark: listed apart in the source
Summary of the method: as §6, with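 “given verapamil together” for “treated”, “h.” for “h. Compounds were dissolved in DMSO or PBS, with final DMSO ≤0.1%.”, “IC50. Final DMSO ≤0.1%.” for “IC50.”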

Compound	AC50 (HL-60 [1]; Homo sapiens, HL-60) [nM]	IC50 (HL-60 [2]; Homo sapiens, HL-60) [nM]	further results
COc1ccc(/C=C\c2cc(O)cc(O)c2)cc1O	70000	40000	
COc1cc(/C=C\c2ccc(OC)c(N)c2)cc(OC)c1	40		IC50 (HL-60 [3]): 32 nM; IC50 (HL-60 [4]): 35 nM; AC50 (HL-60 [5]): 50 nM
O=c1[nH]cc(F)c(=O)[nH]1 [FLUOROURACIL]	6500	1500	
COc1cc(/C=C\c2ccc(O)c(OC)c2)cc(OC)c1	38000	20000	
COc1cc(/C=C/c2ccc(O)c(O)c2)cc(OC)c1	1000	800	
COc1cc(/C=C\c2ccc(O)cc2)cc(OC)c1	5000	2000	
Oc1ccc(/C=C/c2cc(O)cc(O)c2)cc1 [RESVERATROL]	50000	5000	
COc1cccc2c1C(=O)c1c(O)c3c(c(O)c1C2=O)C[C@@](O)(C(C)=O)C[C@@H]3O[C@H]1C[C@H](N)[C@H](O)[C@H](C)O1 [DAUNORUBICIN]	40	5	IC50 (HL-60 [3]): 40 nM; IC50 (HL-60 [4]): 1500 nM; AC50 (HL-60 [5]): 10000 nM
COc1cc(/C=C\c2ccc(O)c(O)c2)cc(OC)c1	100	50	
COc1cc(/C=C/c2ccc(O[Si](C)(C)C(C)(C)C)cc2)cc(OC)c1	> 200000	48000	
Oc1ccc(/C=C\c2cc(O)cc(O)c2)cc1 [CIS-RESVERATROL]	> 200000	42000	
COc1ccc(/C=C\c2cc(O)cc(O)c2)cc1N	68000	40000	
COc1ccc(/C=C/c2cc(O)cc(O)c2)cc1N	> 200000	80000	
Nc1ccn([C@@H]2O[C@H](CO)[C@@H](O)[C@@H]2O)c(=O)n1 [CYTARABINE]	150	80	IC50 (HL-60 [6]): 350 nM; AC50 (HL-60 [5]): 8000 nM
COc1cc(/C=C\c2ccc(O[Si](C)(C)C(C)(C)C)cc2)cc(OC)c1	> 200000	50000	
COc1cc([C@@H]2c3cc4c(cc3[C@@H](O[C@@H]3O[C@@H]5CO[C@@H](C)O[C@H]5[C@H](O)[C@H]3O)[C@H]3COC(=O)[C@H]23)OCO4)cc(OC)c1O [ETOPOSIDE]	450	123	IC50 (HL-60 [3]): 500 nM; IC50 (HL-60 [4]): 6500 nM; AC50 (HL-60 [5]): 15000 nM
CISPLATIN			AC50 (HL-60 [1]; hl-60): 1200 nM; IC50 (HL-60 [2]; hl-60): 600 nM
COc1cc(/C=C/c2ccc(OC)c(N)c2)cc(OC)c1	8000	4000	
COc1cc(/C=C/c2ccc(O)c(OC)c2)cc(OC)c1	40000	25000	
COc1cc(/C=C/c2ccc(OC)c(O)c2)cc(OC)c1	900	700	
COc1cc(/C=C\c2ccc(OC)c(O)c2)cc(OC)c1	40		IC50 (HL-60 [7]): 25 nM; AC50 (HL-60 [8]): 30 nM; IC50 (HL-60 [9]): 20 nM
COc1cc(/C=C/c2ccc(O)cc2)cc(OC)c1 [PTEROSTILBENE]	70000	35000	
COc1ccc(/C=C/c2cc(O)cc(O)c2)cc1O	> 200000	48000	
